Measured values of several laboratories.
Protocols differ between the studies behind these lines.
USP51: Ubiquitin carboxyl-terminal hydrolase 51 (USP51, Homo sapiens, UniProt Q70EK9)
SLC6A3: Sodium-dependent dopamine transporter (SLC6A3, Homo sapiens, UniProt Q01959)
CA12: Carbonic anhydrase 12 (CA12, Homo sapiens, UniProt O43570)
DRD3: D(3) dopamine receptor (DRD3, Homo sapiens, UniProt P35462)

SMILES | target | assay | system | conditions | inhibition
COc1ccc(C(C)=O)c(O)c1 | USP51 | enzyme activity, inhibitor | – | 5 µM | 18%
Clc1ccc(C(c2ccc(Cl)cc2)c2nnnn2CCCCN2CCC(c3ccccc3)CC2)cc1 | SLC6A3 | transporter uptake, inhibitor | HEK293 | 1 µM | 90.1%
N[C@@H](CSSC[C@H](N)C(=O)O)C(=O)O | USP51 | enzyme activity, inhibitor | – | 5 µM | 24%
Fc1ccc(C(c2ccc(F)cc2)c2nnnn2CCCN2CCC(Cc3ccccc3)CC2)cc1 | SLC6A3 | transporter uptake, inhibitor | HEK293 | 1 µM | 93.5%
C[C@H](CCC(=O)NCC(=O)O)[C@H]1CC[C@H]2[C@@H]3[C@H](O)C[C@@H]4C[C@H](O)CC[C@]4(C)[C@H]3C[C@H](O)[C@]12C | USP51 | enzyme activity, inhibitor | – | 5 µM | 0%
N#CC1CSc2[nH]c(=O)sc2C1c1cn(-c2ccccc2)nc1-c1ccc(Br)cc1 (stereo not shown) | CA12 | enzyme activity, inhibitor, absorbance | – | 1 µM | 61.5%
Cc1ccc(Nc2nccc(N(C)c3ccc4c(C)n(C)nc4c3)n2)cc1S(N)(=O)=O | Tyrosine-protein kinase Lyn (Lyn, Mus musculus, UniProt P25911) | enzyme activity, inhibitor | – | 10 µM | 97%
O=C(CN1CCN(c2ccc(F)cc2)CC1)Nc1cc(Cl)cc(Cl)c1 | DRD3 | enzyme activity, inhibitor | – | 10 µM | -6.1%
Cc1ccc(-c2nn(-c3ccccc3)cc2C2c3sc(=O)[nH]c3SC3C(=O)N(c4ccccc4)C(=O)C32)cc1 (stereo not shown) | CA12 | enzyme activity, inhibitor, absorbance | – | 10 nM | 13.8%
O=C1CC(N2CCN(Cc3ccccc3)CC2)C(=O)N1c1ccc2c(c1)OCCO2 (stereo not shown) | DRD3 | enzyme activity, inhibitor | – | 10 µM | -26%
Clc1ccc(C(c2ccc(Cl)cc2)c2nnnn2CCCCN2CCC(Cc3ccc(Cl)c(Cl)c3)CC2)cc1 | SLC6A3 | transporter uptake, inhibitor | HEK293 | 1 µM | 62.6%
CC(C)Oc1ccc2c(=O)c(-c3ccccc3)coc2c1 | USP51 | enzyme activity, inhibitor | – | 5 µM | 43%
O=C(NCCN1CCN(C(=O)c2ccccc2)CC1)C(=O)Nc1ccccc1 | DRD3 | enzyme activity, inhibitor | – | 10 µM | -26.2%
CCOC(=O)C1CSc2[nH]c(=O)sc2C1c1cn(-c2ccccc2)nc1-c1ccc(OC)cc1 (stereo not shown) | CA12 | enzyme activity, inhibitor, absorbance | – | 1 µM | 58.2%
COc1cc(NC(C)=O)c(Cl)cc1C(=O)Nc1nccs1 | Peroxisome proliferator-activated receptor gamma (PPARG, Homo sapiens, UniProt P37231) | cell-free assay | – | 10 µM | 31.6%
O=C1C2CCCN2C(=O)N1CCCCN1CCN(c2cccc(C(F)(F)F)c2)CC1 (stereo not shown) | DRD3 | enzyme activity, inhibitor | – | 10 µM | 42.5%
Nc1ncnc2c1ncn2[C@@H]1O[C@H](CO)[C@@H](O)[C@H]1O | USP51 | enzyme activity, inhibitor | – | 5 µM | 24%
CCOC(=O)C1CSc2[nH]c(=O)sc2C1c1cn(-c2ccccc2)nc1-c1ccccc1 (stereo not shown) | CA12 | enzyme activity, inhibitor, absorbance | – | 10 µM | 72.5%
CC[C@H]1CN2CCc3cc(OC)c(OC)cc3[C@@H]2C[C@@H]1C[C@H]1NCCc2cc(OC)c(OC)cc21 | USP51 | enzyme activity, inhibitor | – | 5 µM | 20%
CC(C)c1ccccc1OCCOCC(O)CN1CCN(c2cccc(C(F)(F)F)c2)CC1 (stereo not shown) | DRD3 | enzyme activity, inhibitor | – | 10 µM | 14.3%
CCOC(=O)C1CSc2[nH]c(=O)sc2C1c1cn(-c2ccccc2)nc1-c1ccc(Br)cc1 (stereo not shown) | CA12 | enzyme activity, inhibitor, absorbance | – | 10 µM | 81%
COc1ccc(S(N)(=O)=O)cc1C(=O)NCCCN1CCN(c2ccccc2C)CC1 | DRD3 | enzyme activity, inhibitor | – | 10 µM | 22.8%
Clc1ccc(CC2CCN(CCCCn3nnnc3C(c3ccccc3)c3ccccc3)CC2)cc1Cl | SLC6A3 | transporter uptake, inhibitor | HEK293 | 1 µM | 67.7%
NS(=O)(=O)c1ccc(CCNCc2ccc(-c3ccccc3F)o2)cc1 | DRD3 | enzyme activity, inhibitor | – | 10 µM | 44.2%
COc1ccccc1O | USP51 | enzyme activity, inhibitor | – | 5 µM | 0%
